Only some compounds are listed: those with a hit (about 2.8% of all), similar ones and a draw of the others.
m5-HT2A agonist: activates the mouse 5-HT2A serotonin receptor. activation, % at 7.6 µM. CHO-K1 mHTR2A beta-arrestin complementation, luminescence; percent of 30 µM serotonin response. 360,000 tested, 0.66% active. AID 624169;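 active = activation above a run cutoff, the mean activation of all tested compounds plus 3 SD, cut at about 14% in these data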
MC4R ag barr: activates human MC4R beta-arrestin recruitment | P32245 | U2OS MC4R beta-arrestin complementation, luminescence; percent of melanotan II response, DMSO zero | activation, % at 8.9 µM | 360,000 tested, 0.98% active | AID 540308;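 active = activation above a per-plate cutoff, the mean activation of sample wells on that plate plus 3 SD, cut at about 8% in these data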
MC4R antag cAMP: human MC4R antagonism in cAMP assay. P32245. MC4R-expressing cells, MTII-stimulated cAMP, LANCE TR-FRET. inhibition, % at 6.5 µM. 360,000 tested, 0.48% active;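 active = inhibition above its plate's cutoff, the mean of tested wells on that plate plus 3 SD, cut at about 29% in these data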
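Assay system: U2OS-MC4R stable cell line; Also added: Melanotan II; Technique: Eu-cAMP/anti-cAMP TR-FRET, emission 671 nm; Times: 30-min compound, 1-h challenge, 1-h detection, room temperature.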
EBI2 antag: EBI2 (human) antagonism. EBI2 beta-arrestin recruitment, luminescence, 7a,25-OHC stimulated. inhibition, % at 5 µM. 360,000 tested, 0.81% active; in the data active = inhibition above about 38%;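 also: enzyme fragment complementation signal reports receptor beta-arrestin coupling in cells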
Target sequence (P32249 whole entry, looked up, the tested form may be a part): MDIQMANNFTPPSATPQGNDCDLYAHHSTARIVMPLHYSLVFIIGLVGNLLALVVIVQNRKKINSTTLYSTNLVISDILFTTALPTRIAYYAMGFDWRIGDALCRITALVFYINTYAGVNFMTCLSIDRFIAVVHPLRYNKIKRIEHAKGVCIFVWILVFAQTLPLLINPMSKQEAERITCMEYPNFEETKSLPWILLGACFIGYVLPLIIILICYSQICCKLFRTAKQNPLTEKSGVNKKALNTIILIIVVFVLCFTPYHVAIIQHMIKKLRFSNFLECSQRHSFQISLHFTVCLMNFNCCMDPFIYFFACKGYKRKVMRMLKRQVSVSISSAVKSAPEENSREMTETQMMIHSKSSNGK
MOR ag counter: OPRM1 agonism in mouse HTR2A counterscreen | shares compounds with m5-HT2A agonist | U2OS OPRM1 beta-arrestin PathHunter, luminescence; DMSO 0%, DAMGO 9.3 µM 100% | activation, % at 9.3 µM | 2,300 tested, 5.3% active | AID 624380;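 active = mean activation above the mean of DMSO-only wells plus 3 SD, cut at about 0.5% in these data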
m5-HT2A ag conf: confirmation of mouse HTR2A serotonin receptor agonists | CHO-K1 PathHunter beta-arrestin recruitment, luminescence; DMSO 0%, 30 µM serotonin 100% | shares compounds with m5-HT2A agonist | activation, % at 7.6 µM | AID 624381 | 2,300 tested, 19% active;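 active = mean activation across triplicates above the hit threshold derived in the original primary screen, cut at about 15% in these data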
Large screens that a line does not name were inactive (follow-up assays come after a bar, where shown).

CC(C)(C)Nc1nc2nonc2nc1NC(C)(C)C	m5-HT2A agonist 36 | MOR ag counter inactive | m5-HT2A ag conf 20
CCOC(=O)c1cccnc1SCC(=O)Nc1ccc(C)cc1	m5-HT2A agonist 16.2 | MOR ag counter inactive | m5-HT2A ag conf inactive
COCc1nnc(NC(=O)C2CC(=O)N(C3CCCC3)C2)s1 (configuration not stated)	none
CCc1nc2ccc(C(=O)Nc3ccc(OC)c(OC)c3)cn2c1N(C)C(=O)Cc1ccccc1	none
Cc1cn(CC(=O)NCc2ccc(N(C)C)cc2)c(=O)[nH]c1=O	none
CC(C)NC(=O)C1(C)CCN1C(=O)c1ccc(F)c(Cl)c1 (configuration not stated)	m5-HT2A agonist 15.3 | MOR ag counter inactive | m5-HT2A ag conf inactive
COc1cc(C2N(c3cccc(Cl)c3)C(=O)C3CCCN32)cc(OC)c1OC (configuration not stated)	m5-HT2A agonist 21.2 | MOR ag counter inactive | m5-HT2A ag conf inactive
CC(=O)c1ccc(Oc2cnccn2)cc1	m5-HT2A agonist 16 | MOR ag counter inactive | m5-HT2A ag conf inactive
Cc1ccc(P(=O)(CO)c2ccc(C)cc2)cc1	m5-HT2A agonist 15.5 | MOR ag counter inactive | m5-HT2A ag conf inactive
CCOc1ccc(S(=O)(=O)NCC2(N3CCCCC3)CCCCC2)cc1	m5-HT2A agonist 16.8 | MOR ag counter inactive | m5-HT2A ag conf inactive
CCOc1cc(S(=O)(=O)Nc2ccccc2CC)ccc1Cl	none
O=C(c1ccc(CS(=O)c2cccc(Cl)c2)o1)N1CCOCC1 (configuration not stated)	m5-HT2A agonist 17.7 | MOR ag counter inactive | m5-HT2A ag conf inactive
O=C(O)C1CCCCC1C(=O)NCCc1ccccc1 (configuration not stated)	m5-HT2A agonist 15 | MOR ag counter inactive | m5-HT2A ag conf inactive
CCCCCCn1cc(CN2CC(N3CCCC3)CS2(=O)=O)nn1 (configuration not stated)	m5-HT2A agonist 20.3 (no result: MC4R ag barr, MC4R antag cAMP) | MOR ag counter inactive | m5-HT2A ag conf inactive
O=C1CCCC2=C1C(c1cccs1)Nc1ccc3ncccc3c12 (configuration not stated)	none
COC(=O)CSc1[nH]c(=O)cc(C)c1C#N	m5-HT2A agonist 17.1 | MOR ag counter inactive | m5-HT2A ag conf inactive
CC(c1ccccc1)N1CCc2[nH]c(=S)[nH]c(=O)c2C1 (configuration not stated)	none
CC(=O)C12OC1CC1C3CCC4=CC(=O)CCC4(C)C3CCC12C (configuration not stated)	m5-HT2A agonist 15.8 | MOR ag counter inactive | m5-HT2A ag conf inactive
O=C(COc1ccccc1[N+](=O)[O-])Nc1ccc(NC(=O)c2cc3ccccc3o2)cc1	none
COc1cc(C(=O)O/N=C2/C=C(C)C(=O)C=C2C)cc(OC)c1OC	none
Cc1cc(C=O)c(C)n1-c1ccc(N2CCOCC2)cc1	m5-HT2A agonist 15.6 | MOR ag counter inactive | m5-HT2A ag conf inactive
O=C1NC[C@H](CCCCN2CCN(CCC3CCCCC3)C(=O)C2=O)N(CCc2ccccc2)C1=O	none (no result: MC4R ag barr, MC4R antag cAMP)
COc1ccc(CC(=O)Nc2cc(S(=O)(=O)N3CCOCC3)ccc2N2CCCC2)c(OC)c1	none
Cc1ccc(C)c(N2N=C(C(=O)Nc3cccnc3)CCC2=O)c1	m5-HT2A agonist 15.3 | MOR ag counter inactive | m5-HT2A ag conf inactive
S=c1[nH]ncn1/N=C/c1ccco1	none
COc1cccc(C2N(c3cccc(Cl)c3)C(=O)C3CCCN32)c1OC (configuration not stated)	m5-HT2A agonist 17.5 | MOR ag counter inactive | m5-HT2A ag conf inactive
O=C(NC1CCCCC1)C1CCN(C(=O)c2ccc(-c3ccccc3)cc2)CC1	none
C=C(C)c1cccc(C(C)(C)NC(=O)Nc2ccc(Cl)cn2)c1	m5-HT2A agonist 30.4 | MOR ag counter inactive | m5-HT2A ag conf 17.9
CN(C)c1ccc(C=NN2C(=O)CSC2=S)c(Cl)c1	none
CSc1nc2sc3c(c2c(=O)n1C)CCC3	none
CCC(=O)Nc1sc(Cc2ccccc2)c(C)c1C(N)=O	none
O=c1cc(-c2ccccc2)oc2ccccc12	none
O=C(/C=C/c1ccc(O)c([N+](=O)[O-])c1)c1ccc2ccccc2c1	none
CCCCCCn1c(=O)n2n(c1=O)C[C@]1(OC(=O)Nc3c(C)noc3C)CN(S(=O)(=O)c3ccc(C)cc3)C[C@]1(O)C2	none
Cc1cc(/C=C(\C#N)C(=O)NC2CCCCCC2)c(C)n1C	m5-HT2A agonist 18.5 | MOR ag counter inactive | m5-HT2A ag conf inactive
C=C(C)c1cccc(C(C)(C)NC(=O)Nn2cnnc2)c1	m5-HT2A agonist 16.1 | MOR ag counter inactive | m5-HT2A ag conf 15.8
CCOC(=O)CSc1ccc(-c2nc3ccccc3[nH]2)cn1	none
COc1cccc(-c2cc3nc(-c4ccccc4)cc(N4CCN(C(=O)c5ccoc5)CC4)n3n2)c1	none
COC(=O)C1=C(CS(=O)(=O)c2cc(Cl)ccc2OC)NC(=O)NC1c1ccc(O)c(OC)c1 (configuration not stated)	m5-HT2A agonist 14.7 | MOR ag counter inactive | m5-HT2A ag conf inactive
CCOC(=O)c1ccc(NC(=O)Cn2nnc(-c3ccccc3)n2)cc1	m5-HT2A agonist 21 | MOR ag counter inactive | m5-HT2A ag conf inactive
COc1ccc(OC)c(C2=Nn3c(nnc3-c3cc(OC)c(OC)c(OC)c3)SC2)c1	m5-HT2A agonist 15 | MOR ag counter inactive | m5-HT2A ag conf inactive
Oc1ccccc1/C=N/n1c2ccccc2c2ccccc21	m5-HT2A agonist 15.8, MC4R ag barr 9.2 | MOR ag counter inactive | m5-HT2A ag conf inactive
CC(C)C[C@H]1CN(CCCC[C@H]2CNC(=O)C(=O)N2CC2CCCCC2)C(=O)C(=O)N1CCc1ccc(O)cc1	none (no result: MC4R ag barr, MC4R antag cAMP)
COc1cccc(C(=O)Nc2nnc(-c3ccccc3)s2)c1OC	none
CC1(C)Oc2ccc3ccc(=O)oc3c2/C(=C/Nc2cccc(O)c2)C1=O	m5-HT2A agonist 17, MC4R ag barr 8.6 | MOR ag counter inactive | m5-HT2A ag conf inactive
COC(=O)[C@@]1(Cc2ccc(OC)cc2)[C@@H]2[C@@H](CC(=O)[C@H]2CC(=O)C(=O)N(C)C)CN1C(=O)c1ccccc1	m5-HT2A agonist 18 | MOR ag counter inactive | m5-HT2A ag conf inactive
C#CCN(C[C@@H]1[C@@H](OC(=O)NCC2CCCCC2)[C@@H](OC(=O)NCC2CCCCC2)Cn2c(=O)ccc(=O)n21)S(=O)(=O)c1ccc(C)cc1	m5-HT2A agonist 27, EBI2 antag 81 | MOR ag counter inactive | m5-HT2A ag conf 35

Screening data as filed in PubChem BioAssay.
